Laboratory results published in ChEMBL document CHEMBL4152184, “NB 06: From a simple lysosomotropic aSMase inhibitor to tools for elucidating the role of lysosomes in signaling apoptosis and LPS-induced inflammation” (Eur J Med Chem, 2018).
pIC50: −log10 of the molar value. Activity calls are given as the source filed them. The calls are words filed in the database; no cut-off is given here.

Assays:
[1] = biological target: T1, Sphingomyelin phosphodiesterase (Homo sapiens) (UniProt P17405); experiment: Inhibition of mmLDL-stimulated acid sphingomyelinase in human PBMC lysates up to 10 uM preincubated for 30 mins followed by mmLDL stimulation measured after 4 hrs by YO-PRO-1/Hoechst 33342 staining based assay
T1 sequence (whole entry): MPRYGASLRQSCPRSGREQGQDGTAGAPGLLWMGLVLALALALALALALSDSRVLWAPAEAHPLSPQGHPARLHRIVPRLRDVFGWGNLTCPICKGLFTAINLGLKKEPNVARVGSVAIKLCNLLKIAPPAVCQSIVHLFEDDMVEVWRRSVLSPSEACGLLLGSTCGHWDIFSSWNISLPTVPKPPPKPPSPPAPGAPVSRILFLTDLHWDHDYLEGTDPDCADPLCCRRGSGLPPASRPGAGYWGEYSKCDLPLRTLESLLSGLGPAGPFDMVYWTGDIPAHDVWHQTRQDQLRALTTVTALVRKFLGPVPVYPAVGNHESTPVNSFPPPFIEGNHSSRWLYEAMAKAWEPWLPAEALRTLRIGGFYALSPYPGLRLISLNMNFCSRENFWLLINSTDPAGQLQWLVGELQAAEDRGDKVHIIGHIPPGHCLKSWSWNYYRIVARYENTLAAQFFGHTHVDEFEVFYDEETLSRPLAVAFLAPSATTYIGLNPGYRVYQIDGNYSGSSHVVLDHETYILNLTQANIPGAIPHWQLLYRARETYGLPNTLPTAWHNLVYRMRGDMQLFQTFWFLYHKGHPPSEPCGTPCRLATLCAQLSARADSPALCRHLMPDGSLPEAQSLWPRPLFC

[2] = biological target: T2, Acid ceramidase (Homo sapiens) (UniProt Q13510); experiment: Inhibition of mmLDL-stimulated acid ceramidase in human PBMC assessed as ratio of C16-ceramide/lipid phosphate level at 10 uM preincubated for 30 mins followed by mmLDL stimulation measured after 4 hrs by HPLC method (reference value: 0.49); assay type: cell-based
T2 sequence (whole entry): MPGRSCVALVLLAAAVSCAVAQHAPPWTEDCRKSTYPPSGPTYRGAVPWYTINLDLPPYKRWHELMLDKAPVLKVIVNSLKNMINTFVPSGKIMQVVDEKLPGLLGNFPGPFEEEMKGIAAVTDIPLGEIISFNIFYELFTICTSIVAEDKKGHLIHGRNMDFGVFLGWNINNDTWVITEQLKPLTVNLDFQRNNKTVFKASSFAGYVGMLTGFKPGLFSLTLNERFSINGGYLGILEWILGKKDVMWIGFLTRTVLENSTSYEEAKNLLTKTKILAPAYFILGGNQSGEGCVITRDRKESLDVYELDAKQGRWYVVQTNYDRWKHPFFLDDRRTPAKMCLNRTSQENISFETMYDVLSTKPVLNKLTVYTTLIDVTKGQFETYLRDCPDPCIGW
Method in brief: (§1)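 Human macrophages from primary culture were preincubated 30 min with 10 µM compound. They were then stimulated 4 h with mmLDL (54 µg/mL), TNFalpha (3 ng/mL) or exogenous C6-ceramide (10 µM), or left unstimulated. Individual ceramide species (C16 and C24:1) were quantified in the cell lipid extracts.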

[3] = biological target: T2, Acid ceramidase (Homo sapiens); experiment: Inhibition of exogenous C6-ceramid-stimulated acid ceramidase in human PBMC assessed as ratio of C16-ceramide/lipid phosphate level at 10 uM preincubated for 30 mins followed by C6-ceramid stimulation measured after 4 hrs by HPLC method (reference value: 2.19); assay type: cell-based; method in brief: as §1
[4] = biological target: T2, Acid ceramidase (Homo sapiens); experiment: Inhibition of exogenous C6-ceramid-stimulated acid ceramidase in human PBMC assessed as ratio of C24:1-ceramide/lipid phosphate level at 10 uM preincubated for 30 mins followed by C6-ceramid stimulation measured after 4 hrs by HPLC method (reference value: 2.65); assay type: cell-based; method in brief: as §1
[5] = test system: MONO-MAC-6; experiment: Upregulation of CXCL3 mRNA expression level in LPS-stimulated human MONO-MAC-6 cells at 5 uM preincubated for 30 mins followed by LPS stimulation measured after 4 hrs by oligonucleotide array hybridization assay (reference value: 13.52); assay type: functional
[6] = test system: MONO-MAC-6; experiment: Upregulation of CCL20 mRNA expression level in LPS-stimulated human MONO-MAC-6 cells at 5 uM preincubated for 30 mins followed by LPS stimulation measured after 4 hrs by oligonucleotide array hybridization assay (reference value: 10.69); assay type: functional
[7] = test system: MONO-MAC-6; experiment: Downregulation of CCL20 mRNA expression level in human MONO-MAC-6 cells at 5 uM incubated for 30 mins measured after 6 hrs by oligonucleotide array hybridization assay relative to control; assay type: functional
Method in brief: (§2)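 Total RNA was isolated, transcribed and labeled with DY-647 dye, then co-hybridized with DY-548-labeled cDNA from untreated cells on an inflammation oligonucleotide chip (780 gene probes). Differential expression >1.5 was taken as significant.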

[8] = test system: MONO-MAC-6; experiment: Upregulation of CXCL10 mRNA expression level in human MONO-MAC-6 cells at 5 uM incubated for 30 mins measured after 1 hr by oligonucleotide array hybridization assay relative to control; assay type: functional
[9] = test system: MONO-MAC-6; experiment: Upregulation of CXCL2 mRNA expression level in LPS-stimulated human MONO-MAC-6 cells at 5 uM preincubated for 30 mins followed by LPS stimulation measured after 1 hr by oligonucleotide array hybridization assay (reference value: 1.42); assay type: functional
[10] = test system: MONO-MAC-6; experiment: Upregulation of CXCL2 mRNA expression level in LPS-stimulated human MONO-MAC-6 cells at 5 uM preincubated for 30 mins followed by LPS stimulation measured after 4 hrs by oligonucleotide array hybridization assay (reference value: 13.17); assay type: functional
[11] = test system: MONO-MAC-6; experiment: Downregulation of PTGS2 mRNA expression level in human MONO-MAC-6 cells at 5 uM incubated for 30 mins measured after 1 hr by oligonucleotide array hybridization assay relative to control; assay type: functional; method in brief: as §2
[12] = test system: MONO-MAC-6; experiment: Upregulation of ICAM1 mRNA expression level in human MONO-MAC-6 cells at 5 uM incubated for 30 mins measured after 1 hr by oligonucleotide array hybridization assay relative to control; assay type: functional
[13] = test system: MONO-MAC-6; experiment: Upregulation of ICAM1 mRNA expression level in LPS-stimulated human MONO-MAC-6 cells at 5 uM preincubated for 30 mins followed by LPS stimulation measured after 4 hrs by oligonucleotide array hybridization assay (reference value: 2.88); assay type: functional
[14] = test system: MONO-MAC-6; experiment: Downregulation of ICAM1 mRNA expression level in human MONO-MAC-6 cells at 5 uM incubated for 30 mins measured after 6 hrs by oligonucleotide array hybridization assay relative to control; assay type: functional; method in brief: as §2
[15] = test system: MONO-MAC-6; experiment: Downregulation of CXCL2 mRNA expression level in human MONO-MAC-6 cells at 5 uM incubated for 30 mins measured after 6 hrs by qRT-PCR method relative to control; assay type: functional
[16] = test system: MONO-MAC-6; experiment: Downregulation of IL-6 mRNA expression level in LPS-stimulated human MONO-MAC-6 cells at 5 uM preincubated for 30 mins followed by LPS stimulation measured after 6 hrs by qRT-PCR method (reference value: 5.09); assay type: functional
[17] = biological target: T3, Sphingomyelin phosphodiesterase (Homo sapiens, UniProt P17405); experiment: Inhibition of mmLDL-stimulated acid sphingomyelinase in human PBMC lysates using BODIPY FL C5-sphingomyelin as substrate preincubated for 30 mins followed by mmLDL stimulation measured after 2 hrs by HPLC method
T3 sequence (P17405 whole entry): T1 sequence (whole entry)

## COc1ccc(CCN(C)CCCn2c3ccccc3c3ccccc32)cc1
[1]
  inhibition: inactive
[2]
  Ratio: 0.24
[3]
  Ratio: 0.47
[4]
  Ratio: 2.65
[5]
  fold change (FC): 8.83
[6]
  fold change (FC): 4.54
[7]
  fold change (FC): 5.68
[8]
  fold change (FC): 1.11
[9]
  fold change (FC): 1.14
[10]
  fold change (FC): 5.82
[11]
  fold change (FC): 1.1
[12]
  fold change (FC): 1.1
[13]
  fold change (FC): 1.31
[14]
  fold change (FC): 1.79
[15]
  fold change (FC): 4.71
[16]
  fold change (FC): 1.1
[17]
  pIC50: 4.77 to 4.89
